# Most compounds without a hit are left out; they make up all but 2.6% or so of the library.
# Platelet DG rel – platelet dense granule release activity; AID 1663; hit rate 0.22% among 300,000; human platelet-rich plasma, SFLLRN dense granule ATP release, luminescence; inhibition, %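 (compounds screened at 7.5 µM in platelet-rich plasma)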;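 active = mean replicate score, as percent of positive control, at or above 50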
# SENP8 block-1 – SENP8 (human) protease inhibition; Q96LD8; recombinant SENP8, Nedd8 substrate fluorescence; inhibition, % at 20 µM; hit rate 0.64% among 360,000; in the data active = inhibition mostly above about 40%, no sharp cut-off; inactive = mostly below about 27%
# SENP8 block-2 – inhibitors of human SENP8 protease; Q96LD8; purified SENP8, Z-RLRGG-aminoluciferin cleavage, luminescence; inhibition, % at 10 µM; hit rate 1.2% among 330,000; AID 2540; in the data active = inhibition above about 50%
# SENP7 inh – SENP7 protease inhibition; Q9BQF6; recombinant SENP7, Z-RLRGG-aminoluciferin luminescence, 40 min; inhibition, % at 5 µM; hit rate 1.5% among 330,000; AID 434973;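 active = inhibition above about 50% at the single test dose, limit read from the data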;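 also: plate controls were DMSO with enzyme for no effect and no enzyme buffer wells for full effect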
# SENP6 block – SENP6 protease inhibition. Recombinant SENP6 catalytic domain, aminoluciferin luminescence. inhibition, % at 10 µM. hit rate 1.8% among 330,000;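 active = inhibition above about 50% at the single tested dose, limit read from the data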;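 also: plate controls were DMSO wells with enzyme for no effect and DMSO wells lacking enzyme for full effect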
# Target sequence (Q9GZR1 628-1112 limits assumed): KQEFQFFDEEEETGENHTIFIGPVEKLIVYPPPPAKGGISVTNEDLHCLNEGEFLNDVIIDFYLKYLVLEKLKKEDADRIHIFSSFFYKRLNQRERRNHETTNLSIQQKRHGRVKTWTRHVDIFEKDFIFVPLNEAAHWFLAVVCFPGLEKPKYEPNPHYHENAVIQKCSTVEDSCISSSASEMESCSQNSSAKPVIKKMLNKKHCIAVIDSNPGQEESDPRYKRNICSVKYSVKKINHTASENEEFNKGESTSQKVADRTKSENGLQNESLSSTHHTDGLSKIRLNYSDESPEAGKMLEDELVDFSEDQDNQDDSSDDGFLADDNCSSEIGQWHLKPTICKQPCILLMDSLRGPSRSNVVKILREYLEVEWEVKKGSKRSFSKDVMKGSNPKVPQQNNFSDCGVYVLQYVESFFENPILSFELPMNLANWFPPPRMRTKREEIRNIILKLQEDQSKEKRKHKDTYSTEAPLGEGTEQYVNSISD
# SENP1 inh – blocks the human SENP1 SUMO protease catalytic domain; Q9P0U3; hit rate 0.21% among 360,000; recombinant SENP1 catalytic domain, CyPet-SUMO1-YPet FRET cleavage; inhibition, % at 10 µM;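 active = inhibition at least 30% at 10 µM, raw YFP signal under a set limit, fluorescence ratio 0.5 to 1.5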;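 also: 0% = enzyme with DMSO and 100% = no enzyme wells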
#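 Assay system: hSENP1 catalytic domain, recombinant. Amount: SENP1 enzyme, 20 pM final. Schedule: 50 min reaction, RT, dark. Technique: FRET, CFP and YFP emission. Control set: no-enzyme wells low, DMSO-plus-enzyme wells high control.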
# SENP8 confirm – confirmation of human SENP8 protease inhibitors | Recombinant SENP8, Z-RLRGG-aminoluciferin luminescence, 60 min | inhibition, % at 12.5 µM | hit rate 40% among 6,200 | AID 488912 | shares compounds with SENP7 inh;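 active = mean inhibition across replicates above about 50%, limit read from the data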
# SENP6 confirm – human SENP6 inhibition, confirmed; shares compounds with SENP7 inh; recombinant SENP6, Z-RLRGG-aminoluciferin luminescence; inhibition, % at 12.5 µM; hit rate 58% among 6,200
# SENP7 confirm – human SENP7 inhibition, confirmed | shares compounds with SENP7 inh | recombinant SENP7, Z-RLRGG-aminoluciferin luminescence, 40 min | inhibition, % at 12.5 µM | hit rate 69% among 6,200
# Casp3 SENP sel – inhibits human caspase-3 in SENP selectivity test | shares compounds with SENP7 inh | purified caspase-3, Z-DEVD-aminoluciferin luminescence, 60 min | inhibition, % at 12.5 µM | hit rate 60% among 6,200 | AID 488918;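 active = mean inhibition above about 50%, limit read from the data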;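 also: plate controls were enzyme with DMSO for no effect and wells without caspase-3 for full effect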
# Luc interf – counter-screen for SENP inhibitors: luminescence interference; shares compounds with SENP7 inh; Pre-incubated SENP8/Z-RLRGG-aminoluciferin, luciferase luminescence interference; inhibition, % at 12.5 µM; hit rate 39% among 6,200;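 active = mean inhibition above about 50% when retested at one dose, limit read from the data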;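 also: plate controls were DMSO wells with completed reaction for no effect and substrate without enzyme for full effect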
# An asterisk follows results filed as active; i = inactive; . = no result given.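 The calls were made as follows, unless noted: active = mean inhibition above about 50% in the one-dose retest (limit read from the data); inactive = the rest.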
SMILES,Platelet DG rel,SENP8 block-1,SENP8 block-2,SENP7 inh,SENP6 block,SENP1 inh,SENP8 confirm,SENP6 confirm,SENP7 confirm,Casp3 SENP sel,Luc interf
Cc1nnc(N/N=C/c2ccccc2C(F)(F)F)n1N,-1.2,12.0,4.3,-0.1,16.4,2.0,.,.,.,.,.
COc1ccc(C(CNc2ccc(S(C)(=O)=O)cc2[N+](=O)[O-])N(C)C)cc1OC (stereo not given),2.3,10.9,5.2,5.3,-0.1,1.0,.,.,.,.,.
NC(=O)CCC(=O)N1CCCC(C(=O)c2ccc(C(F)(F)F)cc2)C1 (stereo not given),.,14.1,1.6,-7.7,2.8,1.0,.,.,.,.,.
CCC1(c2ccc(F)cc2)NC(=O)N(CC(=O)Nc2ccc(-c3nc4ccc(C)cc4s3)cc2)C1=O (stereo not given),24.3,-265.7,-11.7,-1.3,58.2*,-74.5,2.8,-3.4,13.9,17.5,17.3
CCOC(=O)c1ccc(Nc2ncccc2[N+](=O)[O-])cc1,4.8,39.9,34.1,82.9*,24.1,0.9,32.1,38.8,48.5,57.3*,6.4
c1cc2[nH]snc2c2nc(C3CC3)nc12,17.0,-100.0,29.1,28.0,55.0*,4.1,-4.0,-1.2,3.0,35.4,16.7
CCc1ccc(NC(=O)Nc2ccon2)cc1,9.0,20.9,18.7,52.3*,23.3,-0.4,41.5,34.9,69.5*,51.6*,43.9
COc1ccc(C(=O)Nc2ccc(N3CCN(C(=O)c4cccs4)CC3)cc2)cc1Br,-2.0,15.9,5.6,-2.8,12.7,1.9,.,.,.,.,.
O=C(COC(=O)c1ccc(O)cc1)Nc1ccccc1[N+](=O)[O-],-2.5,22.0,37.3,7.9,56.8*,1.0,45.9,38.7,69.5*,52.3*,41.6
COc1cc(-c2nccc3cc4c(cc23)OCO4)cc(OC)c1OC,.,-104.9,.,.,.,-1.6,.,.,.,.,.
Cc1ccc(NC(=O)N2CCCc3ccccc32)cc1,-5.4,14.1,-8.0,-2.3,-17.2,1.2,.,.,.,.,.
O=C(O)COCC(=O)N1CCc2c([nH]c3ccccc23)C1C(F)(F)F (stereo not given),-6.6,10.9,4.2,-2.8,-16.4,0.8,.,.,.,.,.
Cc1cc(C)cc(NC(=O)Nc2ccc3ccccc3n2)c1,10.1,19.1,1.8,2.9,1.8,1.6,.,.,.,.,.
CCOC(=O)c1c(N)sc(C(=O)Nc2ccccc2)c1C,43.3,-29.1,73.1*,85.0*,84.3*,3.0,-22.7,80.7*,97.4*,83.9*,83.3*
COc1ccc(-c2ncncc2-c2csc(C)n2)c(O)c1OC,-1.8,26.8,-4.0,-11.0,-12.4,0.5,.,.,.,.,.
COc1ccc(C(NC(C)=O)c2cc(Cl)c3cccnc3c2O)cc1 (stereo not given),-0.2,21.5,6.3,-2.9,7.3,-0.8,.,.,.,.,.
O=C(CSc1nnc(CNC(=O)c2cccs2)o1)Nc1ccccc1C(F)(F)F,2.8,12.1,-12.2,3.3,-23.3,1.7,.,.,.,.,.
Nc1ccc2nn(-c3ccccc3)nc2c1,.,-409.7,65.7*,43.3,74.5*,-29.7,-5.0,65.0*,81.7*,62.2*,31.1
O=[N+]([O-])c1cccc(-c2csc(N/N=C/c3cccc(O)c3)n2)c1,4.6,-19.4,2.8,-1.9,12.2,6.3,.,.,.,.,.
Cc1ccc(C(=O)Nc2cc3ccccc3oc2=O)cc1,49.7*,-304.2,89.3*,97.7*,90.8*,3.0,32.8,32.6,18.2,55.5*,6.3
CC(C)(C)c1ccc(C(=O)O/N=C(\N)c2ccccn2)cc1,28.9,14.1,93.6*,97.9*,96.8*,0.6,85.8*,97.6*,102.0*,95.3*,76.5*

# High-throughput results: PubChem BioAssay, several laboratories
